Results on 14 compounds are retold here after ChEMBL document CHEMBL2401641, “Design and synthesis of N-alkyldeoxynojirimycin derivatives with improved metabolic stability as inhibitors of BVDV and Tacaribe virus” (Bioorg Med Chem Lett, 2013).

A short description of series [1]: Cytotoxicity against MDBK cells by MTT assay. Format: cell-based, Bos taurus. Conditions: cattle. A general note: Tetrazolium assays rely on reduction of a dye to a coloured formazan, in cell work by metabolically active cells.
Series [2] relates to Bovine viral diarrhea virus 1. As to the kind of experiment: Antiviral activity against Bovine viral diarrhea virus infected in MDBK cells assessed as reduction in viral yield after 3 days by neutral-red staining-based microscopic analysis. Format: functional, organism-based. Conditions: Bovine viral diarrhea virus isolates and strains, 72 h. The method in brief: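 BVDV titers from treated infected cultures were determined by standard virus yield reduction assay in MDBK cells, and EC50 was derived.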

A short description of series [3]: Cytotoxicity against human Huh7.5 cells by MTT assay. Format: cell-based, Huh-7.
The next series has as its system Tacaribe virus. Kind of series: Antiviral activity against Tacaribe virus infected in human Huh7.5 cells assessed as reduction in viral yield after 3 days by neutral-red staining-based microscopic analysis. The format is functional, organism-based. The settings on record: Mammarenavirus tacaribeense, Huh-7, 72 h. Put shortly:
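Huh7 cells infected with Tacaribe virus at MOI 0.01. Compounds were added immediately after virus incubation at 0.01 to 100 μM. Progeny titers were determined by standard virus yield reduction assay in Vero cells, and EC50 was derived.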

A short description of series [4]: Metabolic stability in mouse liver microsomes assessed as compound remaining at 2 uM after 60 mins in presence of NADPH. The format is ADME, Microsome. The settings on record: read-out: Stability. Put shortly:
(§1)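 Liver microsomes at 0.5mg/ml incubated at 37°C with test compound at 2μM in the presence of 1mM NADPH. Percent of parent compound remaining measured at 60 min. Run by a contract lab.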

The nature of series [5]: Metabolic stability in rat liver microsomes assessed as compound remaining at 2 uM after 60 mins in presence of NADPH. Format: ADME, Microsome. Conditions: read-out: Stability. The method in brief: as §1
For orientation: Liver microsomes are a subcellular fraction often used to study metabolism.

Series [6] in a line: Metabolic stability in human liver microsomes assessed as compound remaining at 2 uM after 60 mins in presence of NADPH. The settings on record: read-out: Stability. Format: ADME, Microsome. Put shortly: as §1

Molecules are shown by their SMILES.

The term CC50 denotes the concentration that lowers cell viability or growth by half. The low end stands for harm at low concentration, the high end for better tolerance by the cells. As a reminder, the EC50 is the concentration that produces a half-maximal response. Consider `CC(C)OP(=O)(OC(C)C)N(CCCCCCN1C[C@H](O)[C@@H](O)[C@H](O)[C@H]1CO)C1CCCCC1`, for which the figures for the CC50 in series [1] and in series [3] were greater than 500 µM and 310 µM, respectively. For the same compound, the figures for the concentration for a half-maximal effect (EC50) (in series [2]; in the series on Tacaribe virus) were 3.4 µM and 0.3 µM, respectively.

Regarding `CS(=O)(=O)N(CCCCCCN1C[C@H](O)[C@@H](O)[C@H](O)[C@H]1CO)C1CCCCC1`, the remaining at 1 h, 2 µM is 86.9% in series [4], 65.7% in series [5] and 95.5% in series [6]. Further, the CC50 in series [1] and in series [3] was greater than 500 µM each time. Besides, the EC50 was 0.2 µM in series [2] and 0.7 µM with Tacaribe virus.

Take `CC(C)(C)C(=O)N(CCCCCCN1C[C@H](O)[C@@H](O)[C@H](O)[C@H]1CO)c1ccc(F)cc1F`: the values for the remaining at 1 h, 2 µM in series [4], in series [5] and in series [6] were 55.3%, 21.6% and 36.1%, respectively.

For `CCCNC(=O)N(CCCCCCN1C[C@H](O)[C@@H](O)[C@H](O)[C@H]1CO)C1CCCCC1`, the CC50 in series [1] and in series [3] was greater than 500 µM each time. The EC50 in series [2] worked out at 15.8 µM; with Tacaribe virus, 25 µM.

Consider `NC(=O)N(CCCCCCN1C[C@H](O)[C@@H](O)[C@H](O)[C@H]1CO)C1CCCCC1`, for which the CC50 in series [1] and in series [3] was greater than 500 µM throughout. In addition, the EC50 in series [2] is 14.2 µM; in the series with Tacaribe virus, 100 µM.

As for `CC(C)(C)NC(=O)N(CCCCCCN1C[C@H](O)[C@@H](O)[C@H](O)[C@H]1CO)C1CCCCC1`, the remaining at 1 h, 2 µM was found to be 87.6% in series [4], 92.8% in series [5] and 93.6% in series [6]. Besides, the CC50 in series [1] and in series [3] was greater than 500 µM each time. In addition, the EC50 in series [2] stood at 0.25 µM; in the series on Tacaribe virus it was 0.74 µM.

`O=C1OC[C@@H](c2ccccc2)N1CCCCCCN1C[C@H](O)[C@@H](O)[C@H](O)[C@H]1CO` registered a cytotoxic concentration (CC50) in series [1] greater than 500 µM. In series [2], the EC50 came out at 3.5 µM.

Turning to `CC(C)(C)S(=O)(=O)N(CCCCCCN1C[C@H](O)[C@@H](O)[C@H](O)[C@H]1CO)C1CCCCC1`, the values for the remaining at 1 h, 2 µM in series [4], in series [5] and in series [6] were 65.4%, 12.1% and 50.2%, respectively. In addition, the CC50 in series [1] and in series [3] was greater than 500 µM each time. The EC50 in series [2] is 0.31 µM; in the series with Tacaribe virus it was 0.4 µM.

For the compound `O=C(c1cc(F)c(F)cc1F)N(CCCCCCN1C[C@H](O)[C@@H](O)[C@H](O)[C@H]1CO)C1CCCCC1`, the CC50 in series [1] and in series [3] was greater than 500 µM in each case. The EC50 was found to be 0.27 µM in series [2] and 0.6 µM in the series with Tacaribe virus.

Regarding `CC(C)(C)C(=O)N(CCCCCCN1C[C@H](O)[C@@H](O)[C@H](O)[C@H]1CO)C1CCCCC1`, the remaining at 1 h, 2 µM in series [4] was 58.6%; in series [5], 26.9%; in series [6] it was 41.6%. Besides, in series [1], the CC50 was greater than 500 µM.

With `O=S(=O)(c1ccccc1)N(CCCCCCN1C[C@H](O)[C@@H](O)[C@H](O)[C@H]1CO)C1CCCCC1`, the figures for the remaining at 1 h, 2 µM in series [4], in series [5] and in series [6] were 42.8%, 3.83% and 13%, respectively. For the same compound, the CC50 is 200 µM in series [1] and 280 µM in series [3]. The EC50 in series [2] was found to be 0.5 µM; in the series on Tacaribe virus it was 1.6 µM.

With `O=c1oc2ccccc2n1CCCCCCN1C[C@H](O)[C@@H](O)[C@H](O)[C@H]1CO`, the results for the remaining at 1 h, 2 µM in series [4], in series [5] and in series [6] were 86.7%, 86.9% and 101%, respectively. The CC50 in series [1] and in series [3] was greater than 500 µM in each case. Also, the EC50 (in series [2]; in the series with Tacaribe virus) was 0.4 µM each time.

Take `O=C(c1ccccc1)N(CCCCCCN1C[C@H](O)[C@@H](O)[C@H](O)[C@H]1CO)C1CCCCC1`: the values for the remaining at 1 h, 2 µM in series [4], in series [5] and in series [6] were 97.4%, 77.4% and 82.6%, respectively. Moreover, the CC50 in series [1] and in series [3] was greater than 500 µM each time. In addition, the concentration giving a half-maximal response (EC50) in series [2] was 0.32 µM; with Tacaribe virus, 0.6 µM.

With `O=C1OC[C@H](c2ccccc2)N1CCCCCCN1C[C@H](O)[C@@H](O)[C@H](O)[C@H]1CO`, the CC50 in series [1] was greater than 500 µM. Moreover, in series [2], the EC50 came to 0.8 µM.
